Measured values taken from ChEMBL document CHEMBL1145935, “Novel sst(4)-selective somatostatin (SRIF) agonists. 4. Three-dimensional consensus structure by NMR” (J Med Chem, 2003).
Where “and” joins values, the source holds several entries; their conditions need not be identical. Identical values can stand only once.

Columns and labels:
[1] = molecular target: Somatostatin receptor type 5 (Homo sapiens, UniProt P35346); experiment: Binding affinity towards human Somatostatin receptor type 5 using 125I-[Leu8,DTrp22,Tyr25]SRIF-28 as radioligand
Chain of Somatostatin receptor type 5 (P35346 whole entry): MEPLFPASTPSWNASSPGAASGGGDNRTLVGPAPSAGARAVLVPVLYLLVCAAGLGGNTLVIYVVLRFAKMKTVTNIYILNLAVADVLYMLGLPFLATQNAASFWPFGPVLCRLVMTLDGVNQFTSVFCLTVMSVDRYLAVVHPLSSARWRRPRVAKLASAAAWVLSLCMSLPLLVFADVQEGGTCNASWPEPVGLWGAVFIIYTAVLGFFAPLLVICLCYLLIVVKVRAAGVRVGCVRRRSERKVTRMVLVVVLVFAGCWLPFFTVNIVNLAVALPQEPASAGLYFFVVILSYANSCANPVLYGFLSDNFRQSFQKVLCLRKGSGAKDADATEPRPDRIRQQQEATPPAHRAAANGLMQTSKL
Summary of the method: (§1)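 Competitive radioligand displacement on cloned somatostatin receptors, with non-selective 125I-[Leu8,DTrp22,Tyr25]SRIF-28 as the tracer. IC50 (nM) is taken from the displacement curves. Separate determinations are listed individually, or their number is given in parentheses.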

[2] = molecular target: Somatostatin receptor type 4 (Homo sapiens, UniProt P31391); experiment: Binding affinity towards human Somatostatin receptor type 4 using 125I-[Leu8,DTrp22,Tyr25]SRIF-28 as radioligand
Chain of Somatostatin receptor type 4 (P31391 whole entry): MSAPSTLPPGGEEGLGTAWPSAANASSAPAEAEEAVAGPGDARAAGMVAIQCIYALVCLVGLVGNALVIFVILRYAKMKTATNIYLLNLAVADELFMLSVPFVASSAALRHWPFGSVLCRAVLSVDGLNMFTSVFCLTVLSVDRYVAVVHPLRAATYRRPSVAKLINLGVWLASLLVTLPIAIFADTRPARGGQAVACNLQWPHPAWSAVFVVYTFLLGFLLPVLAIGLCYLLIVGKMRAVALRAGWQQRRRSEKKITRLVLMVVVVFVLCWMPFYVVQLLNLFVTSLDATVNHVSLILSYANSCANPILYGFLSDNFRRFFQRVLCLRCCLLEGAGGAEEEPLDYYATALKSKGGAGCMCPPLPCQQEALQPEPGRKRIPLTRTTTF

[3] = molecular target: Somatostatin receptor type 3 (Homo sapiens, UniProt P32745); experiment: Binding affinity towards human Somatostatin receptor type 3 using 125I-[Leu8,DTrp22,Tyr25]SRIF-28 as radioligand; summary of the method: as §1
Chain of Somatostatin receptor type 3 (P32745 whole entry): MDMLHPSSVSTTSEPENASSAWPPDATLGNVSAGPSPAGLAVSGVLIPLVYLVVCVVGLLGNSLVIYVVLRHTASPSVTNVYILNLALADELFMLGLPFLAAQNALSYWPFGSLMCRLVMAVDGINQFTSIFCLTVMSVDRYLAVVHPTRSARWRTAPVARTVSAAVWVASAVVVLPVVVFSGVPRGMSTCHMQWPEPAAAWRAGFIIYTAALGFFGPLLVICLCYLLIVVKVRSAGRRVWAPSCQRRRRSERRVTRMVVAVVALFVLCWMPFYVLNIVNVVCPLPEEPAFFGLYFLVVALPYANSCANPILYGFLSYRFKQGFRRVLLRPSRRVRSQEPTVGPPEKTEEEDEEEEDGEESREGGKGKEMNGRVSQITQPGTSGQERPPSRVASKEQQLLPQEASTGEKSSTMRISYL

[4] = molecular target: Somatostatin receptor type 1 (Homo sapiens, UniProt P30872); experiment: Binding affinity towards human Somatostatin receptor type 1 using 125I-[Leu8,DTrp22,Tyr25]SRIF-28 as radioligand; summary of the method: as §1
Chain of Somatostatin receptor type 1 (P30872 whole entry): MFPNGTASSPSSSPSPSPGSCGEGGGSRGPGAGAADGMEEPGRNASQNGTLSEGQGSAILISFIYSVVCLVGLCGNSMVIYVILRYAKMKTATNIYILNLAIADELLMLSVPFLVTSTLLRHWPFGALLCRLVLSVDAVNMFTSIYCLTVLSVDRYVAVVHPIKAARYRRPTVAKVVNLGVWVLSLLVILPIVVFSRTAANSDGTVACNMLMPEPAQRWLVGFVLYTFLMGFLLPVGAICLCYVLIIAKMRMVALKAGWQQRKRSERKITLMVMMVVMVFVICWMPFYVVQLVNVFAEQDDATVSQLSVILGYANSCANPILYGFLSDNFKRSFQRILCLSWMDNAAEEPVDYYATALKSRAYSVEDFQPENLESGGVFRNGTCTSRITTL

[5] = molecular target: Somatostatin receptor type 2 (Homo sapiens, UniProt P30874); experiment: Binding affinity towards human Somatostatin receptor type 2 using 125I-[Leu8,DTrp22,Tyr25]SRIF-28 as radioligand; summary of the method: as §1
Chain of Somatostatin receptor type 2 (P30874 whole entry): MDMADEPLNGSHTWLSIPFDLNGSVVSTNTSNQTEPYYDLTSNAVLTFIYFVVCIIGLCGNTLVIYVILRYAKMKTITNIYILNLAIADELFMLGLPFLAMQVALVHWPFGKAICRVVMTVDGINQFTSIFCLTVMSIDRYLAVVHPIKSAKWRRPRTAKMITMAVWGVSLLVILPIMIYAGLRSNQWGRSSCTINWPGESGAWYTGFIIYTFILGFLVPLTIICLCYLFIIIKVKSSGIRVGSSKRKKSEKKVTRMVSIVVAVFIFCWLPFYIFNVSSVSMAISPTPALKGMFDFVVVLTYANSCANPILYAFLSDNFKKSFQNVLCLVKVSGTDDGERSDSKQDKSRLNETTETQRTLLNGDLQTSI

IC50 [1] [nM] | IC50 [2] [nM] | IC50 [3] [nM] | IC50 [4] [nM] | IC50 [5] | SMILES
> 1000 | 153 | > 1000 | > 10000 | > 1000 nM | C[C@@H](O)[C@@H]1NC(=O)[C@H](CCCCN)NC(=O)[C@@H](Cc2c[nH]c3ccccc23)NC(=O)N(C)[C@H](C(=O)c2ccccc2)NC(=O)[C@H](Cc2ccccc2)NC(=O)[C@@H](N)CSSC[C@@H](C(=O)O)NC(=O)[C@H](Cc2ccccc2)NC1=O (stereo in doubt)
> 1000 | – | > 10000 | > 10000 | > 1000 nM and 962 nM | C[C@@H]1NC(=O)[C@H](Cc2ccccc2)NC(=O)[C@@H](N)CSSC[C@@H](C(=O)O)NC(=O)[C@H](C)NC(=O)[C@H]([C@@H](C)O)NC(=O)[C@H](CCCCN)NC(=O)[C@@H](Cc2c[nH]c3ccccc23)NC1=O
768 | 5.2 | 447 | > 1000 | 460 nM | C[C@@H](O)[C@@H]1NC(=O)[C@H](CCCCN)NC(=O)[C@@H](Cc2c[nH]c3ccccc23)NC(=O)N(C)[C@@H](C(=O)c2ccccc2)NC(=O)[C@H](Cc2ccccc2)NC(=O)[C@@H](N)CSSC[C@@H](C(=O)O)NC(=O)[C@H](Cc2ccccc2)NC1=O (stereo in doubt)
360 | 2.8 | 825 | – | 194 nM | C[C@@H](O)[C@@H]1NC(=O)[C@H](CCCCN)NC(=O)[C@H]([C@@H](C)c2ccc3ccccc3c2)NC(=O)[C@H](Cc2ccc(O)cc2)NC(=O)[C@H](Cc2ccccc2)NC(=O)[C@@H](N)CSSC[C@@H](C(=O)O)NC(=O)[C@H](Cc2ccccc2)NC1=O
> 1000 | 5.4 | 403 | > 10000 | > 1000 nM | C[C@@H](O)[C@@H]1NC(=O)[C@H](CCCCN)NC(=O)[C@H](Cc2c[nH]c3ccccc23)NC(=O)N(C)[C@@H](C(=O)c2ccccc2)NC(=O)[C@@H](Cc2ccccc2)NC(=O)[C@@H](N)CSSC[C@@H](C(=O)O)NC(=O)[C@H](Cc2ccccc2)NC1=O (stereo in doubt)
> 1000 | – | > 10000 | > 10000 | > 10000 nM | C[C@@H]1NC(=O)[C@H](Cc2ccccc2)NC(=O)[C@@H](N)CSSC[C@@H](C(=O)O)NC(=O)[C@H](C)NC(=O)[C@H]([C@@H](C)O)NC(=O)[C@H](CCCCN)NC(=O)[C@H](Cc2c[nH]c3ccccc23)NC1=O
> 1000 | 133 | 725 | > 10000 | > 1000 nM | C[C@@H](O)[C@@H]1NC(=O)[C@H](CCCCN)NC(=O)[C@H](Cc2c[nH]c3ccccc23)NC(=O)N(C)[C@H](C(=O)c2ccccc2)NC(=O)[C@H](Cc2ccccc2)NC(=O)[C@@H](N)CSSC[C@@H](C(=O)O)NC(=O)[C@H](Cc2ccccc2)NC1=O (stereo in doubt)
18 | 2.3 | 18 | 410 | 30 nM | C[C@H](c1ccc2ccccc2c1)[C@@H]1NC(=O)[C@H](Cc2ccc(O)cc2)NC(=O)[C@H](Cc2ccccc2)NC(=O)[C@H](N)CSSC[C@@H](C(=O)O)NC(=O)[C@H](Cc2ccccc2)NC(=O)[C@H]([C@@H](C)O)NC(=O)[C@H](CCCCN)NC1=O
668 | 3.5 | 664 | > 10000 | 339 nM | C[C@@H](O)[C@@H]1NC(=O)[C@H](CCCCN)NC(=O)[C@H]([C@@H](C)c2ccc3ccccc3c2)NC(=O)[C@H](Cc2ccc(O)cc2)NC(=O)[C@H](Cc2ccccc2)NC(=O)[C@H](N)CSSC[C@@H](C(=O)O)NC(=O)[C@H](Cc2ccccc2)NC1=O
